Tests used:
Plasmodium falciparum [1] = test: In vitro inhibition of chloroquine-sensitive Plasmodium falciparum HB3; type: functional, organism-based
Summary of the method: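 HB3 parasites kept in human erythrocytes (2–5%) in RPMI 1640 with 25 mM HEPES, 32 mM NaHCO3, 10% human serum, gassed 3% O2/4% CO2/93% N2. 48 h assay: initial parasitemia 1%, 5% hematocrit, ethanol-dissolved drug (final <1% ethanol); [3H]-hypoxanthine (0.5 μCi) added at 24 h, counted after further 24 h. Triplicate; IC50 by probit interpolation of log dose–response.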

[2] = Cellular accumulation ratio (CAR) for chloroquine sensitive HB3 strain of Plasmodium falciparum; type: functional
Summary of the method: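 IC50 for HB3 measured at a range of inoculum sizes in the [3H]-hypoxanthine 48 h assay. It is extrapolated to zero inoculum to give the absolute IC50. CAR is calculated as (measured IC50 − absolute IC50)/(absolute IC50 × fractional volume of parasitized RBC).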

Plasmodium falciparum [3] = test: In vitro inhibition of chloroquine-resistant Plasmodium falciparum K1; type: functional, organism-based
Summary of the method: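 P. falciparum K1 (uncloned, Thailand) kept in human erythrocytes in RPMI 1640 with 25 mM HEPES, 32 mM NaHCO3, 10% human serum, under 3% O2/4% CO2/93% N2. Stocks in ethanol, final <1% ethanol. 48 h test at 1% initial parasitemia, 5% hematocrit, 37 °C; [3H]-hypoxanthine added at 24 h, incorporation counted at 48 h. IC50 by probit interpolation of log dose–response; triplicate.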

Row | SMILES | IC50 (Plasmodium falciparum [1]) [nM] | CAR [2] | IC50 (Plasmodium falciparum [3]; Plasmodium falciparum) [nM] | IC50 (Plasmodium falciparum [3]) [nM]
1 | CCN(CC)Cc1cc(Nc2ccnc3cc(Cl)ccc23)ccc1O | 3.7 | 12600 | 27.2 | 
2 | CCN(CC)Cc1cc(Nc2ccnc3cc(Cl)ccc23)cc(-c2ccc(Cl)cc2)c1F | 104 |  | 101 | 
3 | CC(C)(C)NCc1cc(Nc2ccnc3cc(Cl)ccc23)cc(-c2ccc(Cl)cc2)c1F [FLOUROTEBUQUINE] | 61.6 | 1080 |  | 
4 | CCNCCCC(C)Nc1ccnc2cc(Cl)ccc12 (configuration not stated) [DESETHYLCHLOROQUINE] | 17 | 682 |  | 
5 | CC(C)(C)NCc1cc(Nc2ccnc3cc(Cl)ccc23)cc(-c2ccc(Cl)cc2)c1O [TEBUQUINE] |  | 70200 |  | 42.1
6 | CC(C)(C)NCc1cc(Nc2ccnc3cc(Cl)ccc23)cc(-c2ccc(Cl)cc2)c1 | 56.6 | 1200 | 74.2 | 
7 | CCN(CC)CCCC(C)Nc1ccnc2cc(Cl)ccc12 (configuration not stated) |  | 1860 |  | 

Further lines, with some results ahead:

Row | IC50 (Plasmodium falciparum [1]) [nM] | SMILES | CAR [2] | IC50 (Plasmodium falciparum [3]; Plasmodium falciparum) [nM] | IC50 (Plasmodium falciparum [3]) [nM]
8 | 3.7 | CC(C)(C)NCc1cc(Nc2ccnc3cc(Cl)ccc23)ccc1O [N-TERT-BUTYL-AMODIAQUINE] | 21100 |  | 
9 | 55.2 | CCN(CC)Cc1cc(Nc2ccnc3cc(Cl)ccc23)cc(F)c1O | 1510 |  | 
10 | 4.5 | CCNCc1cc(Nc2ccnc3cc(Cl)ccc23)ccc1O [DESETHYL AMODIAQUINE] | 6410 |  | 
11 | 47.3 | CCN(CC)Cc1c(O)cc(F)c(Nc2ccnc3cc(Cl)ccc23)c1F | 922 |  | 
12 | 16.2 | CCN(CC)Cc1cccc(Nc2ccnc3cc(Cl)ccc23)c1 | 3090 |  | 
13 | 31.9 | CCN(CC)Cc1cc(Nc2ccnc3cc(Cl)ccc23)ccc1F | 1710 |  | 
